From PubChem
Most compounds without a hit are left out; they make up all but 2.3% or so of the library.
CSN inh: inhibitors of human CSN-mediated cullin deneddylation | Q92905 | Purified CSN, SCF-Nedd8-OG deneddylation, fluorescence polarization | inhibition, % at 12.5 µM | 0.38% of 360,000 active | AID 651999;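 active means pattern-corrected inhibition above about 35%, with an unprinted fluorescence ratio check between 0.5 and 1.5, limit read from the data, passing the limit was not always enough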
Target sequence (Q92905 whole entry, looked up, one chain of several): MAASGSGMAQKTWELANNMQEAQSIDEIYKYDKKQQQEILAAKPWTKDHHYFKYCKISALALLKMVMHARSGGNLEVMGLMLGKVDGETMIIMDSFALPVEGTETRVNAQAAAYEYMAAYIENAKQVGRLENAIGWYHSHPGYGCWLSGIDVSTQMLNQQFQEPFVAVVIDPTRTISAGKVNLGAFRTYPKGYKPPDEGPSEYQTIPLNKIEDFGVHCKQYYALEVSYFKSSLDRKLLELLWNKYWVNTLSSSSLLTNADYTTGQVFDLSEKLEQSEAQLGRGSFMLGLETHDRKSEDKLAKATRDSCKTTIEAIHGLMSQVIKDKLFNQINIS
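Schedule: reaction 90 min, room temperature / Assay system: HEK293T-derived human Csn5 enzyme / Input: Csn5 at 0.24 nM final / Measure: inhibition of Csn5 cleavage, % / Control set: substrate-only high control, full reaction low control / Technique: fluorescence polarization of the substrate / Buffer or medium: Tris/NaCl/DTT buffer, pH 7.5 / Reagent: SCFSkp2-Nedd8OG substrate at 10 nM final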
Rpn11 inh: blocks the human proteasome subunit Rpn11; O00487; human 26S proteasome, Ub4-pepOG fluorescence polarization; 20S core pre-blocked with epoxomicin; calls only at 20 µM; 0.59% of 360,000 active; AID 588493;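 active means inhibition at 20 µM, scaled to each plate's controls, above about 33%, limit read from the data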
HNF4A DNA FP: change in binding of human HNF4 alpha to DNA | P41235 | HNF4a-FITC DNA binding, fluorescence polarization, 1 h | activity change, % at 10 µM | 0.3% of 360,000 active | AID 1224865; in the data active means activity change above about 30%, passing the limit was not always enough
CRFR2-BP ag: CRF-BP/CRF-R2 complex agonism; HEK293 CRF-R2/CRF-BP, calcium dye fluorescence (FLIPR); percent of saturating CRF peptide response; activation, % at 13.2 µM; 0.46% of 350,000 active; AID 588473;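 active means activation of at least 50%, plus an integration ratio under a set limit after plate pattern correction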
CRFR2-BP antag: antagonists of CRF-binding protein/CRF-R2 receptor complex | HEK293 CRF-R2/CRF-BP, CRF-induced calcium fluorescence | inhibition, % at 11.8 µM | 0.59% of 350,000 active | AID 588475;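 active means inhibition of the ligand-induced calcium signal above about 50% at the single tested concentration, limit read from the data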
TPT1 inh: blocks Candida albicans tRNA 2'-phosphotransferase | recombinant caTPT1, FP RNA substrate dephosphorylation | inhibition, % at 5 µM | 0.81% of 300,000 active | AID 1962;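 active means inhibition above the mean of all tested compounds plus 3 SD, set per screening campaign, cut at about 24% in these data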
Rpn11 confirm: confirmation of human proteasome Rpn11 inhibitors. 29% of 1,900 active. shares compounds with Rpn11 inh. AID 602318. purified human 26S proteasome, Ub4-pepOG fluorescence polarization; proteasome pretreated with epoxomicin. inhibition, % at 20 µM
MMP-2 counter: blocks human MMP-2, flagging nonselective RPN11 hits | inhibition, % at 20 µM | 4% of 1,900 active | recombinant MMP-2, FRET peptide cleavage fluorescence | shares compounds with Rpn11 inh;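 further: human MMP-2 activated beforehand with APMA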
Thrombin FP: thrombin (bovine) inhibition counter-screen; inhibition, % at 20 µM; 13% of 1,900 active; bovine thrombin cleavage of Ub4-pepOG, fluorescence polarization; shares compounds with Rpn11 inh;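 active means mean inhibition at least 40% at 20 µM, or signal 3 deviations below plate average, so some actives read negative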
A number is an active result; – = inactive; · = not tested or not shown; + = active, no number. Unless noted, no stated cut-off is given here; in the data, active means inhibition above about 40%; inactive means the rest.

SMILES	CSN inh	Rpn11 inh	HNF4A DNA FP	CRFR2-BP ag	CRFR2-BP antag	TPT1 inh	Rpn11 confirm	MMP-2 counter	Thrombin FP
COc1cccc(-n2c(Cc3cc(=O)[nH]c(=O)[nH]3)nnc2SCc2cccnc2)c1	–	–	–	–	–	–	·	·	·
CC(C)(C)c1ccc(Oc2ccc(N)cn2)cc1	–	+	64.3	–	–	–	–	–	–
COc1cc(/C=C/c2ccc3cccc(O)c3n2)c(Br)cc1O	–	+	–	·	·	–	–	–	–
O=C(CSc1nnc2ccccn12)NC(=O)c1cccc([N+](=O)[O-])c1	–	–	–	–	–	·	·	·	·
CC(=Nc1ccccc1)C1=C(O)COC1=O	–	–	–	–	–	–	·	·	·
O=C(N/C(=N\O)c1ccccc1)Nc1ccc(Cl)cc1	–	+	–	–	–	–	–	–	–
COc1ccc(-c2cc(C(F)(F)F)nc(SCCC(=O)N3CCN(C)CC3)n2)cc1	–	–	–	–	–	·	·	·	·
CCC(=O)Nc1ccccc1-c1nc2ccccc2[nH]c1=O	–	–	–	–	–	·	·	·	·
COc1cc(/C=C2\SC(=S)N(NC(=O)c3ccccc3OC)C2=O)ccc1O	–	+	47.7	–	–	·	–	–	–
COCCOC(=O)C1=C(C)NC(=O)NC1c1c(OC)ncnc1OC (stereo unspecified)	–	+	–	–	–	–	–	–	–
Cn1c(CCC(N)=O)nnc1SCC(=O)Nc1cc(S(=O)(=O)N2CCCC2)ccc1Cl	–	–	–	–	–	·	·	·	·
CCN(CC)CCOC(=O)c1ccc(N/C=C(/C#N)c2nc(-c3ccc(OC)cc3)cs2)cc1	137.1	+	–	–	–	–	55.0	–	76.7
CCOC(=O)N1CCN(C(=O)c2nc3ccccc3s2)CC1	–	+	–	–	–	–	–	–	–
CC(=O)C1=C(C)NC(SCC(=O)c2ccc(Cl)cc2Cl)=C(C#N)C1c1ccco1 (stereo unspecified)	–	+	–	–	–	–	–	–	–
COCC(C)NC(=O)CCSc1nc(-c2ccc(OC)cc2)cc(C(F)(F)F)n1 (stereo unspecified)	–	+	–	–	–	–	–	–	–
Cc1ccccc1C(=O)c1c[nH]c(C(=O)NCC2CCCO2)c1 (stereo unspecified)	–	–	–	–	–	–	·	·	·
Cc1cc(C)n(-c2nc3c(c(=O)[nH]c(=O)n3C)n2CCc2ccccc2)n1	–	–	–	–	–	–	·	·	·
CCN(CC)CCN(Cc1cc2cc3c(cc2[nH]c1=O)OCCO3)C(=S)NCCOC	–	–	–	–	–	·	·	·	·
Cc1cc(NC(=O)c2cc(-c3ccccn3)nc3ccccc23)no1	–	–	–	–	–	–	·	·	·
CS(=O)(=O)Nc1cccc(C2=NN(S(C)(=O)=O)C(c3ccccc3)C2)c1 (stereo unspecified)	–	–	–	–	–	–	·	·	·
CCC(C)C(=O)Nc1nc(C)c(-c2csc(Nc3ccc(Cl)cc3)n2)s1 (stereo unspecified)	–	+	–	–	–	–	–	–	–
COc1cccc(C(=O)CN2C(=O)C(C)(C)Oc3ccc(C(=O)N4CCCCCC4)cc32)c1	–	+	–	–	–	–	–	–	–
N#CC1=C(N)N2C(=C(C#N)C1c1ccccc1)Sc1ccccc12 (stereo unspecified)	·	·	·	·	·	–	·	·	·
COc1cccc2cc(C(=O)Nc3ccc(F)cc3)c(=Nc3ccc(C(=O)O)cc3)oc12	–	+	–	–	–	–	117	–	–
Cc1nnc(SCc2nc3scc(-c4ccccc4)c3c(=O)[nH]2)s1	–	+	–	–	–	–	42.5	–	–
